Experimental data published in ChEMBL document CHEMBL4052822, “Design and Synthesis of Orally Bioavailable Piperazine Substituted 4(1H)-Quinolones with Potent Antimalarial Activity: Structure-Activity and Structure-Property Relationship Studies” (J Med Chem, 2018).
Activity calls are given as the source filed them. The calls are words filed in the database; no cut-off is given here.

Key:
Plasmodium falciparum [1] = experiment: Antimalarial activity against pyrimethamine/chloroquine-resistant Plasmodium falciparum W2 infected in human type A-positive erythrocytes after 48 hrs by [3H]-hypoxanthine incorporation assay; assay type: functional, cell-based
In short: (§1)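 Compound from 10.0 mM DMSO stock, diluted ≥1:400, then 11 concentrations in duplicate. Incubated at 37 °C under 90% N2/5% O2/5% CO2 for 48 h, then 3H-hypoxanthine added for 24 h more. CPM counted; EC50 by nonlinear regression.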

Plasmodium berghei [2] = experiment: Antimalarial activity against Plasmodium berghei infected in human HepG2 cells after 44 hrs by luciferase assay; assay type: functional, cell-based; conditions: HepG2, 44 h
In short: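 HepG2 cells, 75000 per well, in DMEM with 10% FBS at 37 °C, 5% CO2. 5000 Pb luciferase sporozoites from dissected mosquito salivary glands added per well for 3 h, then washed three times with PBS. Serially diluted compound added in triplicate, 44 h at 37 °C. Cells lysed, luciferase substrate added, luminescence read.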

Plasmodium falciparum [3] = experiment: Antimalarial activity against mefloquine/chloroquine/atovaquone/pyrimethamine-resistant Plasmodium falciparum TM90-C2B infected in human type A-positive erythrocytes after 48 hrs by [3H]-hypoxanthine incorporation assay; assay type: functional, cell-based; in short: as §1
[4] = Resistance index, ratio of EC50 for mefloquine/chloroquine/atovaquone/pyrimethamine-resistant Plasmodium falciparum TM90-C2B to EC50 for pyrimethamine/chloroquine-resistant Plasmodium falciparum W2; assay type: functional
J774 = experiment: Cytotoxicity against mouse J774 cells after 72 hrs by CellTiter-96 aqueous one solution cell proliferation assay; assay type: cell-based; conditions: J774, 72 h
In short: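 Compounds from 10 µg/mL or 20 µM top concentration, 1:2 serial dilutions over 11 concentrations, 72 h at 37 °C, 5% CO2. MTS-type reagent added for 4 h, absorbance read at 490 nm. IC50 by nonlinear regression.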

Plasmodium berghei [5] = experiment: animal or person; conditions: in Mus musculus, po, read-out: INH
Plasmodium berghei [6] = experiment: Antimalarial activity against blood stage form of GFP transfected Plasmodium berghei infected in mouse assessed as protection against parasitemia at 10 mg/kg, po administered on day 3, 4, 5 post infection measured on day 30 by Thompson test; assay type: functional, organism-based
In short: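 Modified Thompson model: mice inoculated ip with 2×10^6 P. berghei (GFP)-infected red blood cells, parasitemia near 1% by day 3. […] Animals followed for 30 days; survival to day 30 with parasitemia below 1% counted as cure.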

[7] = Aqueous solubility of compound at pH 6.5; assay type: physicochemical

COC(=O)c1c[nH]c2cc(N3CCN(Cc4ccccc4)CC3)c(C)cc2c1=O
EC50 (Plasmodium falciparum [1]): 13 nM | EC50 (Plasmodium berghei [2]): > 100 nM | EC50 (Plasmodium falciparum [3]): 980 nM | Ratio EC50 [4]: 75 | EC50 (J774): > 20000 nM

COC(=O)c1c[nH]c2cc(CN3CCN(c4ccccc4)CC3)c(OC)cc2c1=O
EC50 (Plasmodium falciparum [1]): 1.6 nM | EC50 (Plasmodium berghei [2]): 110 nM | EC50 (Plasmodium falciparum [3]): 490 nM | inhibition in vivo at 50 mg/kg (Plasmodium berghei [5]): 82.4% | EC50 (J774): > 20000 nM

CCN(CC)CCCC(C)Nc1ccnc2cc(Cl)ccc12 (centres undefined) [CHLOROQUINE]
EC50 (J774): 47200 nM

COC(=O)c1c[nH]c2cc(N3CCN(Cc4ccccc4)CC3)ccc2c1=O
EC50 (Plasmodium falciparum [1]): 16 nM | EC50 (Plasmodium berghei [2]): 85 nM | EC50 (Plasmodium falciparum [3]): 860 nM | EC50 (J774): > 20000 nM

Cc1[nH]c2cc(CN3CCN(c4ccc(C(F)(F)F)cc4)CC3)ccc2c(=O)c1Br
EC50 (Plasmodium falciparum [1]): 120 nM | EC50 (Plasmodium falciparum [3]): 95 nM | Ratio EC50 [4]: 0.8 | EC50 (J774): > 20000 nM

COC(=O)c1c[nH]c2ccc(CN3CCN(c4ccc(C(F)(F)F)cc4)CC3)cc2c1=O
EC50 (Plasmodium falciparum [1]): 45 nM | EC50 (Plasmodium berghei [2]): 85 nM | EC50 (Plasmodium falciparum [3]): > 2000 nM | EC50 (J774): > 20000 nM

COC(=O)c1c[nH]c2ccc(CN3CCN(c4ccccc4)CC3)cc2c1=O
EC50 (Plasmodium falciparum [1]): 150 nM | EC50 (Plasmodium berghei [2]): 91 nM | EC50 (Plasmodium falciparum [3]): > 2000 nM | EC50 (J774): > 20000 nM

O=C1C(O)=C([C@H]2CC[C@H](c3ccc(Cl)cc3)CC2)C(=O)c2ccccc21 [ATOVAQUONE]
Activity (Plasmodium berghei [6]): Active | EC50 (J774): 28000 nM

COC(=O)c1c[nH]c2cc(CN3CCN(c4ccc(C(F)(F)F)cc4)CC3)c(C)cc2c1=O
EC50 (Plasmodium falciparum [1]): 0.066 nM | EC50 (Plasmodium falciparum [3]): 100 nM | EC50 (J774): > 20000 nM

Cc1cc(=O)c2ccc(CN3CCN(c4ccc(F)cc4)CC3)cc2[nH]1
EC50 (Plasmodium falciparum [1]): 1200 nM | EC50 (Plasmodium falciparum [3]): 1500 nM | Ratio EC50 [4]: 1.2 | EC50 (J774): > 20000 nM

COC(=O)c1c[nH]c2ccc(CN3CCN(c4ccc(F)cc4)CC3)cc2c1=O
EC50 (Plasmodium falciparum [1]): 110 nM | EC50 (Plasmodium falciparum [3]): > 2000 nM | EC50 (J774): > 20000 nM

COC(=O)c1c[nH]c2cc(CN3CCN(Cc4ccc(OC)cc4)CC3)c(C)cc2c1=O
EC50 (Plasmodium falciparum [1]): 2.4 nM | EC50 (Plasmodium falciparum [3]): 1000 nM | EC50 (J774): > 20000 nM

COC(=O)c1c[nH]c2cc(CN3CCN(c4ccc(F)cc4)CC3)c(OC)cc2c1=O
EC50 (Plasmodium falciparum [1]): 1.8 nM | EC50 (Plasmodium berghei [2]): 32 nM | EC50 (Plasmodium falciparum [3]): 220 nM | inhibition in vivo at 50 mg/kg (Plasmodium berghei [5]): 56.9% | EC50 (J774): > 20000 nM

COC(=O)c1c[nH]c2cc(N3CCN(c4ccccc4)CC3)c(OC)cc2c1=O
EC50 (Plasmodium falciparum [1]): 37 nM | EC50 (Plasmodium falciparum [3]): 800 nM | EC50 (J774): 17000 nM

COC(=O)c1c[nH]c2cc(CN3CCN(c4ccc(C(F)(F)F)cc4)CC3)c(OC)cc2c1=O
EC50 (Plasmodium falciparum [1]): 6.4 nM | EC50 (Plasmodium berghei [2]): 9.6 nM | EC50 (Plasmodium falciparum [3]): 210 nM | EC50 (J774): > 20000 nM

COc1cc2c(=O)c(Br)c(C)[nH]c2cc1CN1CCN(c2ccc(C(F)(F)F)cc2)CC1
EC50 (Plasmodium falciparum [1]): 130 nM | EC50 (Plasmodium falciparum [3]): > 2000 nM | EC50 (J774): > 20000 nM

COC(=O)c1c[nH]c2cc(CN3CCN(c4ccc(OC)cc4)CC3)ccc2c1=O
EC50 (Plasmodium falciparum [1]): 3.6 nM | EC50 (Plasmodium berghei [2]): 0.12 nM | EC50 (Plasmodium falciparum [3]): 220 nM | inhibition in vivo at 50 mg/kg (Plasmodium berghei [5]): 39.2%

COC(=O)c1c[nH]c2cc(CN3CCN(c4ccc(OC)cc4)CC3)c(C)cc2c1=O
EC50 (Plasmodium falciparum [1]): 0.57 nM | EC50 (Plasmodium berghei [2]): 4.1 nM | EC50 (Plasmodium falciparum [3]): 180 nM | EC50 (J774): > 20000 nM

O=c1c(Cl)c[nH]c2cc(CN3CCN(c4ccc(F)cc4)CC3)ccc12
EC50 (Plasmodium falciparum [1]): 1100 nM | EC50 (Plasmodium falciparum [3]): > 2000 nM | inhibition in vivo at 50 mg/kg (Plasmodium berghei [5]): 71.9% | EC50 (J774): > 20000 nM

COC(=O)c1c[nH]c2cc(CN3CCN(Cc4ccc5c(c4)OCO5)CC3)ccc2c1=O
EC50 (Plasmodium falciparum [1]): 160 nM | EC50 (Plasmodium falciparum [3]): > 2000 nM | EC50 (J774): > 20000 nM

COC(=O)c1c[nH]c2cc(CN3CCN(Cc4ccccc4)CC3)c(OC)cc2c1=O
EC50 (Plasmodium falciparum [1]): 5.5 nM | EC50 (Plasmodium berghei [2]): 9.3 nM | EC50 (Plasmodium falciparum [3]): > 2000 nM | inhibition in vivo at 50 mg/kg (Plasmodium berghei [5]): 19.3% | EC50 (J774): > 20000 nM

COC(=O)c1c[nH]c2cc(CCN3CCN(Cc4ccc(OC)cc4)CC3)ccc2c1=O
EC50 (Plasmodium falciparum [1]): 12 nM | solubility [7]: ≥ 80 µM | EC50 (J774): > 20000 nM

COC(=O)c1c[nH]c2cc(N3CCN(Cc4ccccc4)CC3)c(OC)cc2c1=O
EC50 (Plasmodium falciparum [1]): 64 nM | EC50 (Plasmodium falciparum [3]): 200 nM | EC50 (J774): 12000 nM

COC(=O)c1c[nH]c2cc(CN3CCN(Cc4ccccc4)CC3)c(C)cc2c1=O
EC50 (Plasmodium falciparum [1]): 1.5 nM | EC50 (Plasmodium berghei [2]): 9.5 nM | EC50 (Plasmodium falciparum [3]): 890 nM | inhibition in vivo at 50 mg/kg (Plasmodium berghei [5]): 24.6% | EC50 (J774): > 20000 nM

COC(=O)c1c[nH]c2ccc(CN3CCN(c4ccc(OC)cc4)CC3)cc2c1=O
EC50 (Plasmodium falciparum [1]): 160 nM | EC50 (Plasmodium berghei [2]): > 100 nM | EC50 (Plasmodium falciparum [3]): > 2000 nM | EC50 (J774): > 20000 nM

COC(=O)c1c[nH]c2cc(CCN3CCN(c4ccccc4)CC3)ccc2c1=O
EC50 (Plasmodium falciparum [1]): 25 nM | solubility [7]: ≥ 80 µM | EC50 (Plasmodium falciparum [3]): 1500 nM | Ratio EC50 [4]: 60 | EC50 (J774): > 20000 nM

COC(=O)c1c[nH]c2cc(CN3CCN(c4ccc(OC)cc4)CC3)c(OC)cc2c1=O
EC50 (Plasmodium falciparum [1]): 3.4 nM | EC50 (Plasmodium berghei [2]): 10 nM | EC50 (Plasmodium falciparum [3]): 860 nM | inhibition in vivo at 50 mg/kg (Plasmodium berghei [5]): 70.6% | EC50 (J774): 16000 nM

COC(=O)c1c[nH]c2cc(N3CCN(c4ccccc4)CC3)c(C)cc2c1=O
EC50 (Plasmodium falciparum [1]): 46 nM | EC50 (Plasmodium falciparum [3]): 1100 nM | inhibition in vivo at 50 mg/kg (Plasmodium berghei [5]): 31.6% | EC50 (J774): 17000 nM

COC(=O)c1c[nH]c2cc(N3CCN(c4ccccc4)CC3)ccc2c1=O
EC50 (Plasmodium falciparum [1]): 4.5 nM | solubility [7]: < 20 µM | EC50 (Plasmodium berghei [2]): 74 nM | EC50 (Plasmodium falciparum [3]): 250 nM | EC50 (J774): > 20000 nM

COC(=O)c1c[nH]c2cc(N3CCN(c4ccc(OC)cc4)CC3)ccc2c1=O
EC50 (Plasmodium falciparum [1]): 7.8 nM | EC50 (Plasmodium falciparum [3]): 150 nM | Ratio EC50 [4]: 20 | EC50 (J774): > 20000 nM

C[C@H]1[C@@H](O)O[C@@H]2O[C@@]3(C)CC[C@H]4[C@H](C)CC[C@@H]1[C@@]24OO3 [ARTENIMOL]
EC50 (J774): 1500 nM

COC(=O)c1c[nH]c2cc(CN3CCN(Cc4ccccc4)CC3)ccc2c1=O
EC50 (Plasmodium falciparum [1]): 1.4 nM | solubility [7]: ≥ 80 µM | EC50 (Plasmodium berghei [2]): 44 nM | EC50 (Plasmodium falciparum [3]): 150 nM | inhibition in vivo at 50 mg/kg (Plasmodium berghei [5]): 12.3% | EC50 (J774): 10000 nM

COC(=O)c1c[nH]c2cc(CN3CCN(Cc4ccc(OC)cc4)CC3)c(OC)cc2c1=O
EC50 (Plasmodium falciparum [1]): 10 nM | EC50 (Plasmodium berghei [2]): 52 nM | EC50 (Plasmodium falciparum [3]): > 2000 nM | inhibition in vivo at 50 mg/kg (Plasmodium berghei [5]): 24.6% | EC50 (J774): > 20000 nM

COC(=O)c1c[nH]c2cc(N3CCN(Cc4ccc(OC)cc4)CC3)ccc2c1=O
EC50 (Plasmodium falciparum [1]): 20 nM | EC50 (Plasmodium falciparum [3]): 1300 nM | Ratio EC50 [4]: 65

COC(=O)c1c[nH]c2cc(CCN3CCN(Cc4ccccc4)CC3)ccc2c1=O
EC50 (Plasmodium falciparum [1]): 120 nM | solubility [7]: ≥ 80 µM | EC50 (Plasmodium berghei [2]): 160 nM | EC50 (Plasmodium falciparum [3]): > 2000 nM | EC50 (J774): > 20000 nM

Cc1[nH]c2cc(CN3CCN(c4ccc(C(F)(F)F)cc4)CC3)ccc2c(=O)c1Cl
EC50 (Plasmodium falciparum [1]): 140 nM | EC50 (Plasmodium falciparum [3]): 1500 nM | Ratio EC50 [4]: 11 | EC50 (J774): > 20000 nM

COC(=O)c1c[nH]c2cc(CN3CCN(c4ccccc4)CC3)c(C)cc2c1=O
EC50 (Plasmodium falciparum [1]): 0.44 nM | Activity (Plasmodium berghei [6]): inactive | EC50 (Plasmodium berghei [2]): 6.9 nM | EC50 (Plasmodium falciparum [3]): 150 nM | EC50 (J774): 12000 nM

COC(=O)c1c[nH]c2cc(N3CCN(c4ccc(OC)cc4)CC3)c(OC)cc2c1=O
EC50 (Plasmodium falciparum [1]): 43 nM | EC50 (Plasmodium berghei [2]): > 100 nM | EC50 (Plasmodium falciparum [3]): 2000 nM | Ratio EC50 [4]: 47 | EC50 (J774): > 20000 nM
